C8 TRAIL sens: caspase-8 TRAIL sensitization. NB7+C8 cells + TRAIL, ATPlite viability luminescence. AID 624354. inhibition (viability loss, TRAIL sensitization), % at 10 µM. hit rate 1% among 360,000;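 active = compounds causing at least 50% loss of cell viability in the single-dose screen, relative to plate controls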
PPC-1+TRAIL kill: PPC-1 cancer cell killing with TRAIL present; PPC-1 cells + TRAIL, ATPLite viability luminescence; cell killing (% activity), % at 4 µM or 5 µM; hit rate 0.41% among 220,000; AID 1443;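 active = cell killing above 50% in the first pass at 4 µM, then a duplicate retest at 5 µM averaging 50% or more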
APP 5'UTR act: APP 5'UTR luciferase reporter activation; SH-SY5Y APP 5'UTR luciferase reporter, luminescence; zero percent = DMSO vehicle wells; activation, % at 2 µM; hit rate 1% among 190,000; AID 1276;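 active = activation above a set limit, based on mean plus 3 SD of controls, cut at about 140% in these data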
NF-kB expr up: compounds increasing NF-kB expression in human neuronal cells; NF-kB reporter expression; stronger effect = higher value; fold change at 12.5 µM; hit rate 1.6% among 190,000; in the data active = fold change above about 3.3
FLuc inhib CS: counter-screen for luciferase assay inhibitors: firefly luciferase inhibition. hit rate 1.5% among 200,000. ATPLite firefly luciferase biochemical luminescence, 10 min. inhibition, % at 10 µM. AID 1006;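 active = inhibition above about 50% when tested at 10 µM, limit read from the data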
Target sequence (P08659 whole entry, looked up): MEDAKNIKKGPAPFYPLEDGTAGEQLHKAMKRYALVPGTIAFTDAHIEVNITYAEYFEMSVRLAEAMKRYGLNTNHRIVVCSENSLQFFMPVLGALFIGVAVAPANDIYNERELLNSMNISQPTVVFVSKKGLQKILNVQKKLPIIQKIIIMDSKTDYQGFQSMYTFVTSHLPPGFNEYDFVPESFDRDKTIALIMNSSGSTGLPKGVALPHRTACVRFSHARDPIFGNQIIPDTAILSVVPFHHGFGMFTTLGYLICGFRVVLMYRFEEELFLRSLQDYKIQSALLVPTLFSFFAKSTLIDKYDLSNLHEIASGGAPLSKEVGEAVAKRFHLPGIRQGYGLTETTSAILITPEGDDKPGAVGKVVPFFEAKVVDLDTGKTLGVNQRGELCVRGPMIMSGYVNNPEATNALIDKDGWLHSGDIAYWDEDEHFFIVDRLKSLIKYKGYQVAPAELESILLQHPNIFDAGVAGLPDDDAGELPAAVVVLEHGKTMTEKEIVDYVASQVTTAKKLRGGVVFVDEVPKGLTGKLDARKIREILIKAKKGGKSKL
FLuc stim CS: firefly luciferase counter-screen for stimulation assays; ATPlite luciferase biochemical, luminescence, 10 min; 0 = ATP-free wells, 1 = DMSO control; AID 1027; 200,000 tested, under 10 active; P08659; activation factor at 10 µM;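 active = luciferase activation factor, scaled between plate controls, of at least 2 with compound at 10 µM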
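Assay system: Luciferase/luciferin detection reagent, cell-free biochemical luciferase assay / Read-out: luciferase activation / Benchmarks: No-ATP low control, compound-free enzyme-plus-ATP high control / Medium: PBS buffer for ATP / Detection: luminescence measurement of luciferase light output / Schedule: 10 min at ambient temperature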
Numbers stand for hits; n = inactive; x = no result given. Compounds with a hit are over-represented: about 2.2% of the library has one in this group of screens.

SMILES | C8 TRAIL sens | PPC-1+TRAIL kill | APP 5'UTR act | NF-kB expr up | FLuc inhib CS | FLuc stim CS
CCN(c1ccccc1)S(=O)(=O)c1ccc(C(=O)Nc2ccncc2)cc1 | n | x | x | x | x | x
O=C(Nc1ccc(Cl)cc1Cl)C1=Cc2ccccc2OC1 | n | n | 221 | 5.9 | n | n
CCn1c(C)cc(C(=O)CSc2nnc(C3CC3)n2C2CC2)c1C | n | x | x | x | x | x
Cc1ccc(-c2cc(-c3cccs3)[nH]n2)c(O)c1 | n | n | n | 8.1 | n | n
O=C(Nc1ccc(Cl)cc1)c1ccc(Br)cc1F | n | n | 150 | 7.8 | n | n
NC(Cc1ccc(C(F)(F)F)cc1)c1csc(Nc2ccc(S(N)(=O)=O)cc2)n1 (centres undefined) | n | x | x | x | x | x
O=c1oc2ccccc2n1CSC1=NCCS1 | n | n | n | 4.2 | n | n
O=C1OCCC1Sc1nnc(-c2ccc(O)cc2)o1 (centres undefined) | n | n | n | n | n | n
O=C(Nc1nc2ccccc2[nH]1)c1ccc(Cl)cc1 | 87.0 | x | x | x | x | x
CCN=C1NN=C(c2c[nH]c3ccccc23)CS1 | n | n | 161.6 | x | n | n
O=C(Nc1ccc(C#Cc2ccccc2)cc1)C1CC1 | n | n | n | 3.9 | n | n
O=S(=O)(c1ccc(Nc2ccc(-c3ccc4c(c3)OCCO4)nn2)cc1)N1CCCC1 | n | n | n | n | n | n
C/C(=N\Nc1nc2ccccc2[nH]1)c1ccc2c(c1)OCCO2 | n | n | n | n | 78 | n
CC(=O)Nc1ccc2c(c1)OCCOCCOc1cc(NC(C)=O)ccc1OCCOCCOCCO2 | x | n | n | n | n | n
Cc1nc(NC(=O)c2cc3ccccc3o2)ccc1Br | n | x | x | x | x | x
N#Cc1c(NC(=O)c2ccccc2)sc2c1CCC2 | n | n | n | 3.8 | n | n
O=C(N/N=C/c1ccsc1)c1ccccn1 | n | n | n | n | 52 | n
O=C(NCCc1cccs1)c1ccc(Cl)c(Cl)c1 | n | n | n | 3.8 | n | n
O=C(O)c1cc(-c2ccc3ccccc3n2)nc2ccccc12 | 77.6 | x | x | x | x | x
Cc1ccc(C)c(N=Nc2nc3ccccc3n2C)c1 | n | n | 161 | 3.9 | 75 | n
COc1ccc(-c2cc(-c3ccc(C)cc3)n[nH]2)c(O)c1 | n | x | x | x | x | x
Cc1nc(N)nc(N)c1CCCc1ccc(Cl)c(Cl)c1 | 73 | x | x | x | x | x
Cc1ccc(-c2nc(C)c(C(=O)O)s2)cc1 | n | n | 143 | n | n | n
Cc1ccc(NC(=O)CSc2nnc(-c3ccccc3C)o2)cc1C | n | n | n | n | n | n
O=C(/C=C\c1ccccc1)Nc1nccs1 | n | n | 168.0 | 6.51 | 53.0 | n
SMILES | C8 TRAIL sens | PPC-1+TRAIL kill | APP 5'UTR act | NF-kB expr up | FLuc inhib CS | FLuc stim CS
C=CCN1C(=O)S/C(=C\c2ccc(N3CCOCC3)cc2C)C1=O | n | n | n | n | n | n
CC(=O)Nc1cccc(-c2ccnc3c2CC(C(=O)Nc2ccc(Cl)cc2)O3)c1 (centres undefined) | n | x | x | x | x | x
CCC/C=N/NC(=O)c1cc(-c2ccccc2)nc2ccccc12 | n | n | n | n | n | n
Cc1ccc(S(=O)(=O)NC(=O)Cn2nnc(-c3ccccc3)c2COc2ccc3ccccc3c2)cc1 | n | x | x | x | x | x
CCOC(=O)N1CCN(C(=O)CSCC(=O)Nc2nc(-c3ccc(OC)cc3)cs2)CC1 | n | n | n | n | n | n
Cc1onc(-c2c(F)cccc2Cl)c1C(=O)Nc1nc2ccccc2[nH]1 | 49.5 | n | n | n | n | n
Cc1ccc(S(=O)(=O)N2CCC(=O)N([C@H](COC(=O)Nc3ccccc3)Cc3ccccc3)CC2)cc1 | n | x | x | x | x | x
CC(=O)c1cccc(NC(=O)CSc2ccc(-c3ccc4c(c3)OCO4)nn2)c1 | 63.9 | n | n | n | n | n
O=C(Nc1sc2c(c1C(=O)O)CCCCC2)c1cccs1 | n | n | 174 | n | 84 | n
Cc1cccc(NC(=O)CSc2nnc(-c3ccccc3C)o2)c1 | n | n | 150.8 | 4.67 | n | n
CC(=O)c1ccc(-c2c(CCO)sc3ccccc23)cc1 | n | x | x | x | x | x
Cc1ccc(-c2nc(NC(=O)c3nn(C)cc3[N+](=O)[O-])sc2C)cc1 | 93 | n | n | n | n | n
CCCS(=O)(=O)NC(=O)C1(C)CCN(C(=O)c2cccc(C(F)(F)F)c2)C1 (centres undefined) | n | x | x | x | x | x
CC(C)(C)c1ccc(C(=O)Nc2cccc3c(=O)[nH][nH]c(=O)c23)cc1 | n | n | n | n | 69.7 | n
N#Cc1cccc(NC(=O)c2cc(C3CCCCN3S(=O)(=O)c3ccccc3)on2)c1 (centres undefined) | n | x | x | x | x | x
COc1ccc(CNC(=O)OC2CC3CC2[C@H]2CCCCN2C3=O)cc1 (some centres undefined) | n | x | x | x | x | x
O=c1[nH]c2ccccc2nc1/C=C/c1ccc(Cl)cc1 | 73.1 | n | 167.4 | n | 69.6 | n
O=C(O)c1ccc(/C=N/Nc2ccc(C(F)(F)F)cn2)cc1 | n | n | 138 | 3.9 | n | n
O=C(Nc1ccccc1)Nc1ccc2ncoc2c1 | n | n | n | n | n | n
CCOC(=O)c1ccc(N2C(=O)C3C(/C=C/c4ccccc4)OC4(C(=O)c5ccccc5C4=O)C3C2=O)cc1 (centres undefined) | n | 55.4 | n | n | n | n
O=C1Nc2cc(C(=O)NCCN3CCCCCC3)ccc2S/C1=C/c1ccccc1F | 52 | x | x | x | x | x
O=C1NC(=O)C2(CCc3ccccc32)N1 (centres undefined) | n | n | n | n | n | n
CCOc1ccc(C(=O)Nc2cccc(-c3ccc(N4CCOCC4)nn3)c2)cc1OCC | n | x | x | x | x | x
Cc1ccc(-c2cc(-c3ccccc3)nc(N/N=C/c3cccnc3)n2)cc1 | n | x | n | x | x | x
O=C(Nc1nc2ccccc2[nH]1)c1ccccc1O | 48.8 | x | x | x | x | x
SMILES | C8 TRAIL sens | PPC-1+TRAIL kill | APP 5'UTR act | NF-kB expr up | FLuc inhib CS | FLuc stim CS
Cc1ccc2nc(-c3ccccc3)nn2c1 | 76.2 | x | x | x | x | x
CC(C)(C)c1ccc(-c2cc(-c3ccccc3O)[nH]n2)cc1 | n | x | x | x | x | x
CCCCN(C)C(=O)c1ccc(Nc2nc(C(N)Cc3ccc(C(F)(F)F)cc3)cs2)nc1 (centres undefined) | 77 | x | x | x | x | x
O=C(N/N=C/c1cccc(F)c1)c1csc2c1CCCC2 | n | n | n | 5.47 | n | n
CCOc1cc(OCC)cc(C(=O)NCCN2CCC(n3c(=O)[nH]c4ccccc43)CC2)c1 | n | x | x | x | x | x
Nc1nc(N)nc(-c2cccc([N+](=O)[O-])c2)n1 | n | x | x | x | x | x
C[C@@H]1CN([C@H](C)CO)C(=O)CCCn2nncc2CO[C@@H]1CN(C)C(=O)C1CC1 | n | x | x | x | x | x
COc1ccc(OC)cc1 | n | x | x | x | x | x
COc1ccc(CCOC(=O)c2ccc(NC(=O)CC#N)cc2)cc1 | n | x | x | x | x | x
COc1ccc2nc(C)cc(N/N=C/c3cccc(OC)c3O)c2c1 | 51 | x | x | x | x | x
CCCCCc1c(-c2ccc(F)cc2F)ncn1CCc1ccccc1OC | n | x | x | x | x | x
COc1ccc(CN(C(=O)CSc2nnc(-c3ccccc3C)o2)c2ccc(F)cc2)cc1 | 95.0 | n | n | n | n | n
